Test results reported in the EternaBench riboswitch data.

Tested on: MS2 coat protein
Assay: apparent Kd, MS2 coat protein; higher = weaker binding; RNA-MaP array
In short: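 On an Illumina sequencing chip, sequenced DNA templates served for transcription of the designed RNAs, which were then bound at room temperature by fluorescently labeled MS2 coat protein at 1.5 nM to 3 μM, with or without input ligand. Apparent Kd is the median of the fits to each cluster's binding curve. Only designs measured on at least 10 clusters were kept.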

[1] = designed as: ON switch for theophylline, no ligand
[2] = ligand present: theophylline, designed as: ON switch for theophylline
[3] = designed as: OFF switch for flavin mononucleotide, no ligand
[4] = ligand present: flavin mononucleotide, designed as: OFF switch for flavin mononucleotide
[5] = designed as: ON switch for flavin mononucleotide, no ligand
[6] = ligand present: flavin mononucleotide, designed as: ON switch for flavin mononucleotide

Sequence	apparent Kd [3] [nM]	apparent Kd [4] [nM]	apparent Kd [5] [nM]	apparent Kd [6] [nM]	also measured
GCAUUAUUAUUAGAUACCAGUGUCGCAGGCGACAUGAGGAUCACCCAUGUAAAGUUACUCCACCCUUGGCAGCUAGUUCGACUAC	–	–	–	–	apparent Kd [1]: 103 nM; apparent Kd [2]: 26.3 nM
CCUUCGUCGAAUGUGUAACAUGAGGAUCACCCAUGUAGUCUGGAGGAUAUCUAACACAGCUGAAAAGAGAAGGCCAGGUCUGCA	26	48.6	–	–	–
UCCAAAUUCCAGAAGGCGUUUAAGCGAGGGUAGGGCGUGCAACAUGAGGAUCACCCAUGUAAUCACGAGGAUAUGGGAGGCACC	7.65	8.34	–	–	–
GUCGAUUUUAAAUUGACAUGAGGAUCACCCAUGUCUUUAAUCAGAAGGCGGACAACAUUAUGUGCCGAGGAUAUGAUUGGAUCC	–	–	14.2	11.3	–
UCACCAUGUCGAAACAUGAGGAUCACCCAUGUGAAUCAUGACAGAAGGUCUAUAGAAUGACGGAAGAAGGAUAUGUCAAUGCGC	17.8	17.4	–	–	–
GCAUACGGAUAGAAGGAACUCUACGAUACGACAUGAGGAUCACCCAUGUAAUAUCAGUUAAACGGUUAGGAUAUAUGGGUAGUC	–	–	81.6	41.9	–
ACUGUCUUUGAUGAUAUGUAUGGGUCAUUGCGAGGACCGGUACGGCCGCCACUCGGUCCGCCACAUGAGGAUCACCCAUGUCUAU	–	–	–	–	apparent Kd (designed as: OFF switch for tryptophan, no ligand): 94.5 nM; apparent Kd (ligand present: tryptophan, designed as: OFF switch for tryptophan): 195 nM
AGCUCGGCAGGAUAUACAUGAGGAUCACCCAUGUUUGCAGGCGCGCCGGUAGACUUUUGUAGAAGGGCCGUAUA	44.8	113	–	–	–
UAAAGAGAAGGAUAUACAGGAAGAAAAGCCUCACAAUCGUAACAUGAGGAUCACCCAUGUAGAAGGACUAACAA	38.7	29.5	–	–	–
CGAUGGGUAACAGGAUAUGAAUGGAAACCUCCAGUGUUGAGCACUUACAUGAGGAUCACCCAUGUUCAGAAGGGUUUGUGAUUG	–	–	38.9	59.9	–
CUUUAUACAUGAGGAUAUUGGAAAACCGGCGUACAAGAAGGCAUGACAUGAGGAUCACCCAUGUAAAGAUAAAGACAAAGCUAA	–	–	22.7	10.3	–
GACUAAUAGGAGAAGGGACAAUCUACAAUCGCGUCAGGAUAUCCGACAUGAGGAUCACCCAUGUAGAGAAGGGCGCAGCCCGGC	–	–	24.3	18.3	–
ACGAAGUGAGGAUAUACAUGAGGAUCACCCAUGUGCCCAGGGUGUGAUUGUAAAGAACGUAGAAGGCACAAUAG	594	132	–	–	–
AGGGACAUGAGGAUCACCCAUGUUGAAACUCGAGGACCGGUACGGCCGCCACUCGUAUAAUCGAUGUCCAUUUGGGAUUCCGGCU	–	–	–	–	apparent Kd (designed as: ON switch for tryptophan, no ligand): 25.3 nM; apparent Kd (ligand present: tryptophan, designed as: ON switch for tryptophan): 24.2 nM
GGCAAGUGAUAGAAGGGAUACAUGAGGAUCACCCAUGUAAGGGCGAAGCCUACCCUCCUUAAAGAUCAGGAUAUAUUGCAGACG	20.3	19.6	–	–	–
GAAUAGGAUCAGAAGGAGCUCCAACGGUGACAUGAGGAUCACCCAUGUACUAAACUACAGAAAAGCUAGGAUAUGAAUAAUAGG	–	–	27.7	25.4	–
GGCCCACAUGAGGAUCACCCAUGUGUGGAUACCAGCCUCAUUUAGGGCCCUUGGCAGCCAGAUAGUAACAAGUCCGAAACACAGA	–	–	–	–	apparent Kd [1]: 93.3 nM; apparent Kd [2]: 94.1 nM
AGAAAACAUGAGGAUCACCCAUGUAAGGAUAUACAAACUCCAGAAAUAAAAGGAUUAAGAAGAAGGUACAUAAA	10.9	9.2	–	–	–
GGACAUGAGGAUCACCCAUGUAGUGGAGGGCUCAGGCUCGCAAGAAGGUUAAGAAUAUAGUCAAUAAAGGAUAUUGAGGGCCGA	21.7	19.2	–	–	–
UGUACAACAUGAGGAUCACCCAUGUGGCACCUCUGUCGAUUCGAGGAUAUCAGGUAAAGUGGCUGUGAGAAGGCGAAAGUUCCG	65	50.3	–	–	–
GUCGCGUAGCAAGGAUAUGCAAAGAGGAAAACUGCAGAAGGUGCCAUUAAAGGACAUGAGGAUCACCCAUGUGCAUUAUCCACA	–	–	53.4	30.9	–
AAUACAUGAGGAUCACCCAUGUUGACAUCAUGAGCCAACCUUAGAAGGACUUUAAUGACGCUCGAGUAGGAUAUAAGGCAAGUU	–	–	13.7	12	–
UCAUGGUCUGGAGAGAGAAUUACAUGAGGAUCACCCAUGUGCAGAAGGAGUUAUCGCACAACAAACUAGGAUAUGCCAAGAAUU	–	–	98.1	152	–
